This note sets out measurements from ChEMBL document CHEMBL1240321, “Cyclostreptin binds covalently to microtubule pores and lumenal taxoid binding sites” (Nat Chem Biol, 2007).

The test system of one assay is A2780 ADR. Briefly: Cytotoxicity against human A2780AD cells at 5 uM. The format is functional, cell-based.
A short description of assay [1]: Induction of mitotic cell cycle arrest in human A2780AD cells assessed as accumulation of cells at G2+M phase at 5 uM after 24 hrs by flow cytometry (Rvb= 20.5%). The format is functional, A2780 ADR.
Assay [2] is described as follows: Induction of mitotic cell cycle arrest in human A2780AD cells assessed as accumulation of cells at G1/G0 phase at 5 uM after 24 hrs by flow cytometry (Rvb= 59.2%). Type of assay: functional, A2780 ADR.
Assay [3] can be described thus: Induction of mitotic cell cycle arrest in human A2780AD cells assessed as accumulation at S phase at 5 uM after 24 hrs by flow cytometry (Rvb= 16.2%). The format is functional, A2780 ADR.
Assay [4] has as its system A2780. Briefly: Cytotoxicity against human A2780 cells at 5 uM. The format is functional, cell-based.
The next assay relates to A2780-1A9. Briefly: Cytotoxicity against human A2780-1A9 cells at 5 uM. The format is functional, cell-based.
Assay [5] concerns A549. Briefly: Cytotoxicity against human A549 cells at 5 uM. Type of assay: functional, cell-based.
Assay [6] concerns A2780. The assay is described as follows: Induction of mitotic cell cycle arrest in human A2780 cells assessed as accumulation of cells at SubG1 phase at 5 uM after 24 hrs by flow cytometry (Rvb= 2.5%). The format is functional.
Assay [7] can be described thus: Induction of mitotic cell cycle arrest in human A2780AD cells assessed as accumulation of cells at SubG1 phase at 5 uM after 24 hrs by flow cytometry (Rvb= 4.1%). The format is functional, A2780 ADR.
Assay [8] relates to A2780. Briefly: Induction of mitotic cell cycle arrest in human A2780 cells assessed as accumulation of cells at G1/G0 phase at 5 uM after 24 hrs by flow cytometry (Rvb= 60%). The format is functional.
Another assay relates to 1A9/ptx-10. The assay is described as follows: Cytotoxicity against human 1A9PTX10 cells at 5 uM. Type of assay: functional, cell-based.
Assay [9] concerns A2780. Briefly: Induction of mitotic cell cycle arrest in human A2780 cells assessed as accumulation at S phase at 5 uM after 24 hrs by flow cytometry (Rvb= 17.5%). Type of assay: functional.
For assay [10], the system named is A2780. Briefly: Induction of mitotic cell cycle arrest in human A2780 cells assessed as accumulation of cells at G2+M phase at 5 uM after 24 hrs by flow cytometry (Rvb= 20%). Type of assay: functional.
The subject of another assay is 1A9/ptx-22. Briefly: Cytotoxicity against human 1A9PTX22 cells at 5 uM. The format is functional, cell-based.
Assay [11] in a line: Binding affinity to microtubule.
Assay [12] can be described thus: Displacement of [3H]discodermolide from microtubule assessed as bound radioligand level at 20 uM treated before radioligand addition by competitive binding assay.
A short description of assay [13]: Displacement of [3H]discodermolide from microtubule assessed as bound radioligand level at 20 uM treated after radioligand addition by competitive binding assay.
A short description of assay [14]: Cytotoxicity against human A2780-1A9 cells. The format is functional, cell-based.
A short description of assay [15]: Cytotoxicity against human A2780AD cells. The conditions noted are these: A2780 ADR. Type of assay: functional, cell-based.
The subject of assay [16] is A2780. The assay is described as follows: Cytotoxicity against human A2780 cells. The format is functional, cell-based.
For assay [17], the system named is A549. The assay is described as follows: Cytotoxicity against human A549 cells. Type of assay: functional, cell-based.
Assay [18] can be described thus: Displacement of [3H]paclitaxel from microtubule assessed as bound radioligand level at 20 uM treated before radioligand addition by competitive binding assay.
The nature of assay [19]: Displacement of [3H]epothilone B from microtubule assessed as bound radioligand level at 20 uM treated after radioligand addition by competitive binding assay.
A short description of assay [20]: Displacement of [3H]epothilone B from microtubule assessed as bound radioligand level at 20 uM treated before radioligand addition by competitive binding assay.
The nature of assay [21]: Displacement of [3H]paclitaxel from microtubule assessed as bound radioligand level at 20 uM treated after radioligand addition by competitive binding assay.
Assay [22] is described as follows: Binding affinity to microtubule pretreated with cyclostreptin. The gist of the method: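 Glutaraldehyde-crosslinked microtubules (60 µM) were preincubated overnight at 22 °C with 66 µM cyclostreptin in GAB (3.4 M glycerol, 10 mM NaPi, 1 mM EGTA, 6 mM MgCl2, pH 6.7) plus 0.1 mM GTP, then dialyzed 5 h against the same buffer. Flutax-2 (50 nM) was titrated with these microtubules, and the association constant for Flutax-2 binding was calculated.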

The subject of assay [23] is PtK2. The assay is described as follows: Induction of microtubule bundle formation in potoroo PtK2 cells at 2 uM after 7 hrs by flow cytometry. Particulars: Potorous tridactylus. The format is cell-based.
Assay [24] is described as follows: Micronucleation in potoroo PtK2 cells at 10 uM treated for 7 hrs followed by compound washout measured after 48 hrs by flow cytometry. The conditions noted are these: Potorous tridactylus.
Assay [25] relates to A2780. Briefly: Induction of mitotic cell cycle arrest in human A2780 cells assessed as accumulation at S phase at 15 nM after 24 hrs by flow cytometry (Rvb= 17.5%). Type of assay: functional.
Assay [26] concerns A549. Briefly: Induction of mitotic cell cycle arrest in human A549 cells assessed as accumulation of cells at SubG1 phase at 20 nM after 24 hrs by flow cytometry (Rvb= 25%). Type of assay: functional.
In assay [27] the test system is A2780. The assay is described as follows: Induction of mitotic cell cycle arrest in human A2780 cells assessed as accumulation of cells at G2+M phase at 15 nM after 24 hrs by flow cytometry (Rvb= 20%). Type of assay: functional.
Assay [28] relates to A549. Briefly: Induction of mitotic cell cycle arrest in human A549 cells assessed as accumulation of cells at G2+M phase at 20 nM after 24 hrs by flow cytometry (Rvb= 19.6%). The format is functional.
Assay [29] has as its system A549. Briefly: Induction of mitotic cell cycle arrest in human A549 cells assessed as accumulation of cells at G1/G0 phase at 20 nM after 24 hrs by flow cytometry (Rvb= 39.2%). Type of assay: functional.
The subject of assay [30] is PtK2. Briefly: Induction of microtubule bundle formation in potoroo PtK2 cells at 10 uM treated for 7 hrs followed by compound washout measured after 48 hrs. The conditions noted are these: Potorous tridactylus.
Assay [31] relates to PtK2. Briefly: Displacement of Flutax-2 from microtubule in potoroo PtK2 cells at 100 uM. The conditions noted are these: Potorous tridactylus.
Assay [32] in a line: Cytotoxicity against human 1A9PTX10 cells. Type of assay: functional, cell-based. Particulars: 1A9/ptx-10.
In assay [33] the test system is PtK2. Briefly: Induction of micronucleation in potoroo PtK2 cells at 10 uM after 7 hrs by flow cytometry. The conditions noted are these: Potorous tridactylus.
A short description of assay [34]: Induction of micronucleation in potoroo PtK2 cells at 5 uM after 7 hrs by flow cytometry. Type of assay: functional, Potorous tridactylus.
Assay [35] in a line: Induction of mitotic cell cycle arrest at G1/G0 phase in potoroo PtK2 cells 10 uM after 7 hrs by flow cytometry (Rvb= 60%). The format is functional, Potorous tridactylus.
The test system of assay [36] is A2780. The assay is described as follows: Induction of mitotic cell cycle arrest in human A2780 cells assessed as accumulation of cells at G1/G0 phase at 15 nM after 24 hrs by flow cytometry (Rvb= 60%). The format is functional.
Assay [37] is described as follows: Cytotoxicity against human 1A9PTX22 cells. Particulars: 1A9/ptx-22. The format is functional, cell-based.
Assay [38] is described as follows: Induction of micronucleation in potoroo PtK2 cells at 10 uM after 7 hrs by flow cytometry. The format is functional, Potorous tridactylus.
The test system of assay [39] is A2780. Briefly: Induction of mitotic cell cycle arrest in human A2780 cells assessed as accumulation of cells at SubG1 phase at 15 nM after 24 hrs by flow cytometry (Rvb= 2.5%). The format is functional.
The nature of assay [40]: Induction of micronucleation in potoroo PtK2 cells at 2 uM after 7 hrs by flow cytometry. The format is functional, Potorous tridactylus.
For assay [41], the system named is PtK2. Briefly: Induction of microtubule bundle formation in potoroo PtK2 cells at 5 uM after 7 hrs by flow cytometry. The format is cell-based. Particulars: Potorous tridactylus.

SMILES strings stand for the structures. The source made the active and inactive calls. The calls are words filed in the database; no cut-off is given here.

For `CC1=C[C@H]2[C@@H](O)[C@H](C)[C@@H](O)[C@@H]2[C@H]2[C@@H]3[C@H]4C(=O)O[C@@H]5CC[C@@](C)(O[C@@H]4[C@@H]5C)[C@@H]3C[C@@H]12`, the result with A2780 ADR, with A2780 [4], in the assay on A2780-1A9, with A549 [5], in the assay on 1A9/ptx-10 and in the assay with 1A9/ptx-22 was inactive. Also, the Activity is reported as 21.5% in assay [1]; 56.9% in [2]; 19.6% in assay [3]; 2.8% with A2780 [6]; 2% in [7]; 58.7% with A2780 [8]. The Activity in the assay on A2780 [9] is listed as 22.5%; with A2780 [10] it was 16%.

`CC1=C[C@H]2[C@@H](O)[C@H](C)[C@@H](O)[C@@H]2[C@H]2[C@H]3[C@@H](C[C@@H]12)[C@@]1(C)CC[C@H]2OC(=O)[C@]34O[C@@]4(O1)[C@@H]2C`: the outcome in the assay with A2780 ADR, in the assay with A2780 [4], in the assay on A2780-1A9, in the assay on A549 [5], in the assay with 1A9/ptx-10 and in the assay on 1A9/ptx-22 was inactive.

In the case of `C=C/C=C\[C@H](C)[C@H](OC(N)=O)[C@@H](C)[C@H](O)[C@@H](C)C/C(C)=C\[C@H](C)[C@@H](O)[C@@H](C)/C=C\[C@@H](O)C[C@@H]1OC(=O)[C@H](C)[C@@H](O)[C@H]1C` [DISERMOLIDE], the dissociation constant (Kd) in [11] was 0.18 nM. Also, the Activity in assay [12] was determined as 31%; in [13], 27%.

With `CC(=O)O[C@@]12CO[C@@H]1C[C@H](O)[C@@]1(C)C(=O)[C@H](O)C3=C(C)[C@@H](OC(=O)[C@H](O)[C@@H](NC(=O)OC(C)(C)C)c4ccccc4)C[C@@](O)([C@@H](OC(=O)c4ccccc4)[C@H]21)C3(C)C` [DOCETAXEL], the IC50 in assay [14] amounted to 0.6 nM; in assay [15], 285 nM; in the assay on A2780 [16], 0.5 nM; with A549 [17] it was 7.2 nM.

With `C/C(=C\c1csc(C)n1)[C@@H]1C[C@@H]2O[C@@H]2CCC[C@H](C)[C@H](O)[C@@H](C)C(=O)C(C)(C)[C@@H](O)CC(=O)O1` [EPOTHILONE A], the Activity was found to be 49% in assay [18]; 49% in assay [19]; 96% in assay [12]; 95% in assay [13]; 49% in assay [20]; 46% in assay [21]. The affinity in assay [11], expressed as Kd, was 28 nM.

In the case of `CC(=O)O[C@H]1C(=O)[C@]2(C)[C@@H](OC(=O)[C@H](C)NC(=O)c3ccc(-c4c5cc(F)c(=O)cc-5oc5cc(O)c(F)cc45)c(C(=O)O)c3)C[C@H]3OC[C@@]3(OC(C)=O)[C@H]2[C@H](OC(=O)c2ccccc2)[C@]2(O)C[C@H](OC(=O)[C@H](O)[C@@H](NC(=O)c3ccccc3)c3ccccc3)C(C)=C1C2(C)C` [FLUTAX 2], in assay [11], binding was put at a Kd of 14 nM. Moreover, the outcome in assay [22] was inactive.

In the case of `CC(=O)O[C@H]1C(=O)[C@@]2(C)[C@H]([C@H](OC(=O)c3ccccc3)[C@]3(O)C[C@H](OC(=O)[C@H](O)[C@@H](NC(=O)c4ccccc4)c4ccccc4)C(C)=C1C3(C)C)[C@]1(OC(C)=O)CO[C@@H]1C[C@@H]2O` [PACLITAXEL], the Activity was found to be 4% with PtK2 [23]; 7% in the assay with A2780 [25]; 36.9% in the assay on A549 [26]; 70.8% in the assay with A2780 [27]; 8.85% with A549 [28]; 8.4% in the assay on A549 [29]. In addition, the Activity amounted to 4% in the assay on PtK2 [33]; 4% in assay [34]; 50% in [35]; 6.5% in the assay on A2780 [36]; 4% in assay [38]; 15.7% in the assay with A2780 [39]. Moreover, the Activity (in assay [40]; in the assay with PtK2 [41]) was 4% throughout. The half-maximal inhibitory concentration (IC50) in assay [14] came to 1.1 nM; in assay [15], 900 nM; in [32], 30 nM; in assay [37] it was 19 nM. For the same compound, the Activity at 10 µM in assay [24] was 40%. The Kd in assay [11] is 70 nM. Also, the result in the assay with PtK2 [30] and in the assay with PtK2 [31] was Active.

`C/C(=C\c1csc(C)n1)[C@@H]1C[C@@H]2O[C@]2(C)CCC[C@H](C)[C@H](O)[C@@H](C)C(=O)C(C)(C)[C@@H](O)CC(=O)O1` [PATUPILONE]: the Activity in assay [18] is 33%; in [19], 9%; in assay [12], 79%; in [13], 76%; in assay [20], 9%; in [21], 31%. Further, binding in [11] was put at a Kd of 1.3 nM.
